# Measured values taken from ChEMBL document CHEMBL3608271, “New phenolic compounds from the seeds of Nigella glandulifera and their inhibitory activities against human cancer cells” (Bioorg Med Chem Lett, 2015).
# Key:
# Type in all cases: functional, cell-based
# [1] = Cytotoxicity against human HCT8 cells after 72 hrs by MTT assay; settings: HCT-8, 72 h
# Method in brief: (§1)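 Cells seeded in 96-well plates and grown 24 h at 37 °C, 5% CO2, then exposed to test compound at five concentrations for 72 h. MTT (0.5 mg/mL in PBS) added, 4 h at 37 °C. Medium replaced with DMSO, shaken 3 min to dissolve formazan, optical density read at 544 nm. 5-Fluorouracil as positive control.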
# A549 = assay: Cytotoxicity against human A549 cells after 72 hrs by MTT assay; settings: A549, 72 h; method in brief: as §1
# [2] = Cytotoxicity against human Bel7402 cells after 72 hrs by MTT assay; settings: Bel-7402, 72 h; method in brief: as §1
# HepG2 = assay: Cytotoxicity against human HepG2 cells after 72 hrs by MTT assay; settings: HepG2, 72 h; method in brief: as §1
SMILES,IC50 [1],IC50 (A549),IC50 [2],IC50 (HepG2)
CC(C)(O)CCc1c(O)cc(CO)cc1O,> 40 µM,> 40 µM,> 40 µM,17.8 µM
CC(C)=CCc1c(O)cc(CO)cc1O,11.4 µM,20.1 µM,7.69 µM,15.8 µM
CC1(C)C=Cc2c(O)cc(CO)cc2O1,> 40 µM,36.3 µM,> 40 µM,17.3 µM
CC1(C)C=Cc2c(cc3c(c2O)C(=O)OC3)O1,24.1 µM,> 40 µM,> 40 µM,37 µM
O=c1[nH]cc(F)c(=O)[nH]1 [FLUOROURACIL],6.3 µM,14.2 µM,10.1 µM,16.4 µM
